Sampled rows, rich in hits. Any-hit rate of the full collection: about 4.3%.
TAAR1 antag: antagonists of human TAAR1; Q96RJ0; CHO RD-HGA16 TAAR1, Fluo-8 calcium fluorescence, antagonist; 360,000 compounds, 1.5% hits; AID 624466; inhibition, % at 3 µM;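 active = inhibition above a per-plate cutoff, the mean inhibition of test compounds on that plate plus 3 SD, cut at about 49% in these data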;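 note: 0% = DMSO plus EC80 beta-PEA response and 100% = DMSO alone without agonist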
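System: RD-HGA16 CHO cells with stable hTAAR1 and Gα16 | Probe or stimulus: EC80 β-phenethylamine stimulus | Dosing: 3 µM, single point | Times: Dye loading 75 min at 37 °C, then 30 min room temperature | Measured by: Fluo-8 calcium-sensitive fluorescence | Read-out basis: % inhibition of agonist calcium response | Replicates: n of 1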
TAAR1 agonist: human TAAR1 agonism; activation, % at 3 µM; AID 624467; 360,000 compounds, 0.99% hits; CHO RD-HGA16 TAAR1, Fluo-8 calcium fluorescence; vehicle wells 0%, saturating PEA agonist 100%; Q96RJ0;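 active = activation above the mean activation of all test compounds in the run plus 3 SD, cut at about 38% in these data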
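Signal – calcium-sensitive Fluo-8 signal, excitation 470-495, emission 515-575 nm · System – RD-HGA16 (CHO) cells co-expressing Gα16 and hTAAR1 · Incubation – 17-24 h seeding, 75 min 37 °C dye, 30 min RT · Compound dosing – 3 µM single concentration · Repeats – no replicates (n 1)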
GalR3 antag: blocks the human galanin receptor 3; HEK293 GalR3-CNG cAMP membrane potential fluorescence; galR3 body fused to GalR1 C-terminus; O60755; inhibition, % at 3 µM; 360,000 compounds, 0.44% hits;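 active = inhibition above the screen-wide average plus 3 SD, cut at about 13% in these data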;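 note: forskolin and galanin both at EC90 stimulate the cells; cAMP rise reported by CNG channel membrane potential dye signal; 0% = forskolin plus galanin with DMSO and 100% = forskolin alone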
Target sequence (O60755 1-299 limits assumed): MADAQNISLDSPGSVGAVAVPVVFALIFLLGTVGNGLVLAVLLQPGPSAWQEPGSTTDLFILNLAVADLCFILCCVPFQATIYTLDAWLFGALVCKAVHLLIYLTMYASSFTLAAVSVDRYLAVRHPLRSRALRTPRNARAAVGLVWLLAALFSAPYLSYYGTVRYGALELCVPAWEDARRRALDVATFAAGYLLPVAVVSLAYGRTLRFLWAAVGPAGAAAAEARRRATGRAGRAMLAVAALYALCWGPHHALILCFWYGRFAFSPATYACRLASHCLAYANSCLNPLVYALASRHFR
OX1R antag-1: blocks the human orexin 1 receptor; CHO/OX1R cells, Fluo-8 calcium fluorescence, orexin A; inhibition, % at 5 µM; AID 434989; 330,000 compounds, 0.43% hits;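 active = inhibition above its plate's threshold, mean inhibition of all tested compounds on the plate plus 3 SD, cut at about 37% in these data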;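 note: 0% = orexin A challenge wells and 100% = SB-334867-A antagonist wells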
Target sequence (O43613 whole entry, looked up): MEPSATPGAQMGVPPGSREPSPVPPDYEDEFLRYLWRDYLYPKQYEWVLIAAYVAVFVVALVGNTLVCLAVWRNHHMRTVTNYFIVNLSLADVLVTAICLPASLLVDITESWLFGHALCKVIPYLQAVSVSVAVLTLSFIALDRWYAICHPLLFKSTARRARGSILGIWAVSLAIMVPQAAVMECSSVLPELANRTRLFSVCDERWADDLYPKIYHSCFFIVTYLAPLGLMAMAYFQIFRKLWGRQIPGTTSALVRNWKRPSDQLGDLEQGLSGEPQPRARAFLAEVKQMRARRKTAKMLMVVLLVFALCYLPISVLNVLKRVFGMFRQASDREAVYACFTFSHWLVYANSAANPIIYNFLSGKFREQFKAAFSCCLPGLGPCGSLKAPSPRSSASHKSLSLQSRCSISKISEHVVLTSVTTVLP
OX1R antag-2: antagonists of human orexin 1 receptor (OX1R); OX1R-expressing cells, FRET antagonist read-out; inhibition, % at 6.6 µM; 330,000 compounds, 1.8% hits; AID 485270; in the data active = inhibition mostly above about 38%, no sharp cut-off; inactive = mostly below about 40%;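 note: 0% = agonist challenge alone and 100% = reference antagonist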
CHO parental Ca: counter-screen for OX1R antagonists: effect in parental CHO cells. 330,000 compounds, 0.63% hits. inhibition, % at 5.6 µM. parental CHO-K1, ATP-induced calcium, Fluo-8 fluorescence;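 active = inhibition above that plate's mean sample inhibition plus 3 SD, cut at about 26% in these data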;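 note: 0% = ATP-challenged DMSO wells and 100% = DMSO wells without ATP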
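Material: parental CHO cells / Compound: single nominal dose of 5.6 µM per compound / Signal: Fluo-8 fluorescence / Replicates: singlicate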
Starred values were filed as active, the others as inactive; . = no result given.

SMILES	TAAR1 antag	TAAR1 agonist	GalR3 antag	OX1R antag-1	OX1R antag-2	CHO parental Ca
O=C(C1CCCN(c2ncnc3c2nc2n3CCCCC2)C1)N1CCN(c2ccc(Cl)cc2)CC1 (stereo not drawn)	76.8*	37.5*	-6.1	-18.6	5.5	-11.1
Cc1ccccc1Cn1nc(C)c(NC(=O)/C=C/c2cnn(C)c2C)c1C	3.0	-0.1	-2.8	-17.9	4.5	-11.2
CC(C)N1CCN(c2ccc(OCC3COC(Cn4cncn4)(c4ccc(Cl)cc4Cl)O3)cc2)CC1 (stereo not drawn)	61.0*	20.2	-0.9	.	.	.
COc1ccccc1N1CCN(Cc2cc(=O)oc3ccccc23)CC1	-11.1	1.0	-3.1	.	.	.
C#CCOC(=O)CCCNc1ccc([N+](=O)[O-])cc1[N+](=O)[O-]	-6.2	1.0	-1.2	-20.8	46.0*	6.9
Cc1nc2ccc(S(=O)(=O)Nc3cccc(-c4nc5cccnc5s4)c3C)cc2s1	59.3*	4.5	.	-10.4	25.5	31.8*
O=C(COC(=O)/C=C/c1ccco1)NCCc1ccccc1	46.9	38.9*	-2.7	-5.8	7.9	11.3
Cc1[nH]n(-c2ccccc2)c(=O)c1N=Nc1nccs1	7.8	41.9*	-4.6	4.4	33.6	11.6
COc1ccc(/C=C2\SC(=S)N(NC(=O)c3ccncc3)C2=O)cc1OC	.	.	.	-18.6	21.8	-5.6
O=C(CCC(=O)OCC(=O)c1ccc([N+](=O)[O-])cc1)Nc1ccccc1Cl	.	.	.	-12.9	58.0*	0.1
Cc1cc(C(=O)CSc2nnnn2C)c(C)n1-c1cccc(F)c1	2.7	10.3	-10.3	-3.8	10.4	-6.7
Cc1cc2occ(CC(=O)N(C)CC(=O)Nc3ccccc3Br)c2cc1C	12.7	2.4	-2.7	5.0	68.2*	-16.2
COc1ccc(NC(=O)Cn2nnc(-c3ccccc3NC(=O)c3ccco3)n2)cc1	8.0	9.2	6.5	-8.2	14.0	-6.0
Cc1ccc2c(c1)C(=O)c1c(C(=O)O)cccc1-2	-8.2	13.6	1.9	-15.3	24.8	-3.3
CC(=O)C1=CCC(c2ccc(Cl)cc2)N(S(=O)(=O)c2ccccc2)C1 (stereo not drawn)	7.1	1.1	-7.7	.	.	.
CN(CC(=O)NCc1ccc(F)cc1)S(=O)(=O)c1cccc2nsnc12	-0.7	5.3	-3.4	-15.7	57.9	-9.9
Cc1c(C)c(C)c(S(=O)(=O)Nc2ccc3[nH]c(=O)[nH]c3c2)c(C)c1C	0.3	-0.2	-12.0	0.9	16.6	8.3
COc1ccc(NC(=O)c2cc(-c3cc(Cl)ccc3O)n[nH]2)c(OC)c1	-9.2	0.3	-9.6	20.4	42.3*	-24.0
O=[N+]([O-])c1cc(Br)c(O)c(/C=N/Nc2nnnn2-c2cccc3ccccc23)c1	17.4	6.2	-3.6	-10.1	44.9*	-18.3
N#C/C(=C/c1ccc(-c2ccc(S(N)(=O)=O)cc2)o1)c1nc2ccccc2s1	25.4	20.0	-0.4	80.5*	20.2	64.3*
CCc1cc(-c2cnnn2Cc2ccccc2)ccc1-c1cn(CC(C)C)nn1	33.5	1.7	-6.0	.	.	.
C/C(=N\Nc1nc2ccccc2nc1C)c1ccccc1O	7.1	1.4	-6.5	-10.4	64.1*	5.7
Cn1c(CBr)c(C(=O)c2ccc([N+](=O)[O-])cc2)c(=O)n(C)c1=O	-13.0	0.2	2.8	-16.1	51.3*	-4.7
COc1ccc(Cn2c(C3CCCCC3)nc3c(c(=O)c4ccccc4n3C)c2=O)cc1	.	.	.	-26.1	5.0	-24.9
CN(C)S(=O)(=O)c1cccc(N=C2SCCN2Cc2ccccc2)c1	2.2	-0.9	-4.5	-0.8	30.4	40.0*
SMILES	TAAR1 antag	TAAR1 agonist	GalR3 antag	OX1R antag-1	OX1R antag-2	CHO parental Ca
Cc1ccc2c(c1)C(=O)C(=O)N2Cc1ccc(C(F)(F)F)cc1	55.5*	13.6	4.2	-0.3	-6.1	0.3
CCCC(C)(C)C(=O)N1CCC1(C)C(=O)Nc1cccc(OC)c1 (stereo not drawn)	-32.6	1.7	-8.2	.	.	.
CCOC(=O)c1c(-c2ccc(OC)cc2)csc1NC(=O)CNCc1ccco1	.	.	.	-8.1	46.3*	-19.9
C(=C\c1ccccc1)/C=N/n1cnnc1	-9.5	23.5	-5.5	-2.2	24.6	5.1
CCn1cc(SCC(=O)N2CCc3ccccc32)c2ccccc21	20.8	-1.8	.	-24.8	36.1*	32.2*
COc1ccccc1N1CCN(C(=O)c2ccc(-c3ccc(Cl)cc3)o2)CC1	46.1	-1.7	-3.2	2.4	0.8	-9.7
CC(=O)NCCOc1cccc2ccccc12	-3.3	3.8	-3.8	-3.8	3.1	-2.0
O=c1cc(-c2ccccc2)oc2c1ccc1ccccc12	14.6	2.1	-5.0	.	.	.
COc1ccc(NC(=O)c2ccc(CN3CCc4ccccc4C3)cc2)cc1OC	15.0	10.7	-4.0	-18.5	3.9	1.9
O=[N+]([O-])c1ccc(NN=Cc2cccc3ccccc23)cc1	0.1	2.3	-3.0	.	.	.
COc1ccccc1N1CCN(C(=O)c2ccc(COc3cccc4c3OC(C)(C)C4)cc2)CC1	56.2*	0.3	-4.9	-23.9	3.6	11.5
COc1ccc(OC)c(-c2csc(NC(=O)Cn3[nH]c(=O)c4ccccc4c3=O)n2)c1	54.2*	4.2	-3.8	2.1	28.6	16.2
CCc1nc2ccc(C(=O)Nc3ccc(C(N)=O)cc3)cn2c1N(C)CCC(C)C	25.8	43.2*	-4.9	.	.	.
Cc1cccc(NC(=O)CCS(=O)(=O)c2cccc3nonc23)c1C	-1.3	6.1	-9.9	14.6	21.5	1.9
Cc1ccc(-c2ccc(CN3C(CC(C)C)C(=O)N(Cc4cn(CCC5OCCO5)nn4)CCS3(=O)=O)cc2)cc1 (stereo not drawn)	54.8*	7.8	8.2	.	.	.
Fc1ccccc1-c1nc(-c2ccccc2)no1	4.7	2.2	-5.7	-9.3	21.6	-12.3
O=C1NC(Cc2ccc(O)cc2)c2nc3ccc(F)cc3c(=O)n2-c2cc3ccccc3cc21 (stereo not drawn)	50.3*	7.7	-4.5	.	.	.
O=C(O)CC1(CC(=O)N2CCOCC2)CCCC1	12.8	-3.1	-4.0	0.3	8.9	7.9
CCCCN(C(=O)c1ccc([N+](=O)[O-])o1)c1c(N)n(CCCC)c(=O)[nH]c1=O	-1.9	1.1	-6.3	-22.4	62.4*	-21.7
CC[n+]1cc(-c2ccccc2)nc(N2CCOCC2)n1	-4.2	-1.4	-1.1	2.6	50.6*	-4.5
CC1CCCN(c2cc(N(C)CCO)c([N+](=O)[O-])c3nonc23)C1 (stereo not drawn)	-11.0	-1.6	1.5	-7.6	48.3*	8.6
COc1cccc(NC(=O)CS(=O)(=O)c2cccc3nsnc23)c1	-11.3	0.2	-6.9	-21.4	53.5	-5.7

Source: PubChem
